Test results reported in ChEMBL document CHEMBL1155468, “Syntheses and evaluation of anticonvulsant profile and teratogenicity of novel amide derivatives of branched aliphatic carboxylic acids with 4-aminobenzensulfonamide” (J Med Chem, 2010).
The source made the active and inactive calls. The rule behind the calls is not given here.

Key:
Mus musculus [1] = experiment: Anticonvulsant activity in CF1 albino mouse assessed as inhibition of maximal electroshock-induced seizures at 30 mg/kg, ip after 0.5 hrs; type: functional, organism-based; set-up: dose 30 mg/kg
Outline: (§1)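 Test compounds suspended in 0.5% methylcellulose and given ip to adult male CF no. 1 albino mice (18-25 g) at 0.01 mL/g body weight before maximal electroshock challenge.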

Mus musculus [2] = experiment: Anticonvulsant activity in CF1 albino mouse assessed as inhibition of maximal electroshock-induced seizures at 100 mg/kg, ip after 0.5 hrs; type: functional, organism-based; set-up: dose 100 mg/kg; outline: as §1
Mus musculus [3] = experiment: Teratogenic effect in SWV mouse assessed as live fetuses at 729 mg/kg, ip administered on morning of day 8 of gestation; type: toxicity, organism-based; set-up: dose 729 mg/kg, route intraperitoneal; settings: in vivo
Outline: (§2)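 SWV inbred mice: two-month-old nulligravid females mated overnight with males and checked for vaginal plugs next morning; gestation onset taken as 10 p.m. the previous night. On gestation day 8.5 each dam got one ip injection, 0.55–2.7 mmol/kg, in 25% aqueous Cremophor EL (vehicle controls dosed alike), 10 μL/g body weight. Litters and implants tallied; resorptions and live fetuses reported as counts with percentages.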

Mus musculus [4] = experiment: Teratogenic effect in SWV mouse assessed as resorptions at 729 mg/kg, ip administered on morning of day 8 of gestation; type: toxicity, organism-based; set-up: dose 729 mg/kg, route intraperitoneal; settings: in vivo; outline: as §2
Rattus norvegicus [5] = experiment: Anticonvulsant activity in Sprague-Dawley rat assessed as inhibition of maximal electroshock-induced seizures at 30 mg/kg, po after 2 hrs
Rattus norvegicus [6] = experiment: Anticonvulsant activity in Sprague-Dawley rat assessed as inhibition of maximal electroshock-induced seizures at 30 mg/kg, po after 4 hrs
Mus musculus [7] = experiment: Anticonvulsant activity in CF1 albino mouse assessed as inhibition of subcutaneous pentylenetetrazole-induced seizures at 300 mg/kg, ip after 4 hrs; type: functional, organism-based; set-up: dose 300 mg/kg
Outline: (§3)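 Adult male CF no. 1 albino mice (18-25 g) dosed ip with compound suspended in 0.5% methylcellulose (0.01 mL/g). Convulsant: pentylenetetrazol dissolved in 0.9% saline as a 0.85% solution for mice, given subcutaneously.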

Mus musculus [8] = experiment: Teratogenic effect in SWV mouse assessed as fetuses with neural tube deffects at 148 mg/kg, ip administered on morning of day 8 of gestation; type: toxicity, organism-based; set-up: dose 148 mg/kg, route intraperitoneal; settings: in vivo
Outline: (§4)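 Two-month-old nulligravid SWV females were mated overnight and checked for vaginal plugs the next morning; gestation onset was set at 10 p.m. the previous night. On gestation day 8.5, each dam received a single ip injection (0.55-2.7 mmol/kg range) or vehicle (25% aqueous Cremophor EL) at 10 μL/g body weight. Litters were scored for implants, resorptions, live and dead fetuses, and fetuses with neural tube defects.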

Mus musculus [9] = experiment: Teratogenic effect in SWV mouse assessed as live fetuses at 294 mg/kg, ip administered on morning of day 8 of gestation; type: toxicity, organism-based; set-up: dose 294 mg/kg, route intraperitoneal; settings: in vivo; outline: as §4
Mus musculus [10] = experiment: Anticonvulsant activity in CF1 albino mouse assessed as inhibition of subcutaneous pentylenetetrazole-induced seizures at 30 mg/kg, ip after 4 hrs; type: functional, organism-based; set-up: dose 30 mg/kg; outline: as §3
Mus musculus [11] = experiment: Anticonvulsant activity in CF1 albino mouse assessed as inhibition of maximal electroshock-induced seizures at 100 mg/kg, ip after 4 hrs; type: functional, organism-based; set-up: dose 100 mg/kg; outline: as §1
Mus musculus [12] = experiment: Anticonvulsant activity in CF1 albino mouse assessed as inhibition of maximal electroshock-induced seizures at 300 mg/kg, ip after 0.5 hrs; type: functional, organism-based; set-up: dose 300 mg/kg; outline: as §1
Mus musculus [13] = experiment: Anticonvulsant activity in CF1 albino mouse assessed as inhibition of subcutaneous pentylenetetrazole-induced seizures at 100 mg/kg, ip after 0.5 hrs; type: functional, organism-based; set-up: dose 100 mg/kg; outline: as §3
Mus musculus [14] = experiment: Teratogenic effect in SWV mouse assessed as resorptions at 486 mg/kg, ip administered on morning of day 8 of gestation; type: toxicity, organism-based; set-up: dose 486 mg/kg, route intraperitoneal; settings: in vivo; outline: as §2
Mus musculus [15] = experiment: Neurotoxicity in CF1 albino mouse assessed as motor impairment at 100 mg/kg, ip after 0.5 hrs; type: toxicity, organism-based; set-up: dose 100 mg/kg, route intraperitoneal; settings: in vivo
Mus musculus [16] = experiment: Teratogenic effect in SWV mouse assessed as resorptions at 294 mg/kg, ip administered on morning of day 8 of gestation; type: toxicity, organism-based; set-up: dose 294 mg/kg, route intraperitoneal; settings: in vivo; outline: as §2
Rattus norvegicus [17] = experiment: Neurotoxicity in Sprague-Dawley rat assessed as motor impairment at 30 mg/kg, po after 0.25 to 4 hrs; settings: in vivo
Rattus norvegicus [18] = experiment: Anticonvulsant activity in Sprague-Dawley rat assessed as inhibition of maximal electroshock-induced seizures at 30 mg/kg, po after 1 hr
Mus musculus [19] = experiment: Teratogenic effect in SWV mouse assessed as resorptions at 148 mg/kg, ip administered on morning of day 8 of gestation; type: toxicity, organism-based; set-up: dose 148 mg/kg, route intraperitoneal; settings: in vivo; outline: as §2
Mus musculus [20] = experiment: Anticonvulsant activity in CF1 albino mouse assessed as inhibition of subcutaneous pentylenetetrazole-induced seizures at 300 mg/kg, ip after 0.5 hrs; type: functional, organism-based; set-up: dose 300 mg/kg; outline: as §3
Mus musculus [21] = experiment: Neurotoxicity in CF1 albino mouse assessed as motor impairment at 300 mg/kg, ip after 4 hrs; type: toxicity, organism-based; set-up: dose 300 mg/kg, route intraperitoneal; settings: in vivo
Mus musculus [22] = experiment: Anticonvulsant activity in CF1 albino mouse assessed as inhibition of subcutaneous pentylenetetrazole-induced seizures at 100 mg/kg, ip after 4 hrs; type: functional, organism-based; set-up: dose 100 mg/kg; outline: as §3
Mus musculus [23] = experiment: Teratogenic effect in SWV mouse assessed as live fetuses at 148 mg/kg, ip administered on morning of day 8 of gestation; type: toxicity, organism-based; set-up: dose 148 mg/kg, route intraperitoneal; settings: in vivo; outline: as §4
Mus musculus [24] = experiment: Neurotoxicity in CF1 albino mouse assessed as motor impairment at 30 mg/kg, ip after 4 hrs; type: toxicity, organism-based; set-up: dose 30 mg/kg, route intraperitoneal; settings: in vivo
Mus musculus [25] = experiment: Neurotoxicity in CF1 albino mouse assessed as motor impairment at 300 mg/kg, ip after 0.5 hrs; type: toxicity, organism-based; set-up: dose 300 mg/kg, route intraperitoneal; settings: in vivo
Mus musculus [26] = experiment: Anticonvulsant activity in CF1 albino mouse assessed as inhibition of maximal electroshock-induced seizures at 30 mg/kg, ip after 4 hrs; type: functional, organism-based; set-up: dose 30 mg/kg; outline: as §1
Mus musculus [27] = experiment: Teratogenic effect in SWV mouse assessed as fetuses with neural tube deffects at 294 mg/kg, ip administered on morning of day 8 of gestation; type: toxicity, organism-based; set-up: dose 294 mg/kg, route intraperitoneal; settings: in vivo; outline: as §4
Mus musculus [28] = experiment: Anticonvulsant activity in CF1 albino mouse assessed as inhibition of subcutaneous pentylenetetrazole-induced seizures at 30 mg/kg, ip after 0.5 hrs; type: functional, organism-based; set-up: dose 30 mg/kg; outline: as §3
Mus musculus [29] = experiment: Neurotoxicity in CF1 albino mouse assessed as motor impairment at 100 mg/kg, ip after 4 hrs; type: toxicity, organism-based; set-up: dose 100 mg/kg, route intraperitoneal; settings: in vivo
Rattus norvegicus [30] = experiment: Anticonvulsant activity in po dosed rat assessed as inhibition of maximal electroshock-induced seizures
Rattus norvegicus [31] = organism: Rattus norvegicus; experiment: Protective index, ratio of TD50 for rat to ED50 for maximal electroshock-induced rat seizure model
Mus musculus [32] = experiment: Teratogenic effect in SWV mouse assessed as fetuses with neural tube deffects at 486 mg/kg, ip administered on morning of day 8 of gestation; type: toxicity, organism-based; set-up: dose 486 mg/kg, route intraperitoneal; settings: in vivo; outline: as §4
Mus musculus [33] = experiment: Teratogenic effect in SWV mouse assessed as live fetuses at 486 mg/kg, ip administered on morning of day 8 of gestation; type: toxicity, organism-based; set-up: dose 486 mg/kg, route intraperitoneal; settings: in vivo; outline: as §2
Mus musculus [34] = experiment: Anticonvulsant activity in CF1 albino mouse assessed as inhibition of maximal electroshock-induced seizures at 300 mg/kg, ip after 4 hrs; type: functional, organism-based; set-up: dose 300 mg/kg; outline: as §1
Mus musculus [35] = experiment: Teratogenic effect in SWV mouse assessed as fetuses with neural tube deffects at 729 mg/kg, ip administered on morning of day 8 of gestation; type: toxicity, organism-based; set-up: dose 729 mg/kg, route intraperitoneal; settings: in vivo; outline: as §4
Mus musculus [36] = experiment: Neurotoxicity in CF1 albino mouse assessed as motor impairment at 30 mg/kg, ip after 0.5 hrs; type: toxicity, organism-based; set-up: dose 30 mg/kg, route intraperitoneal; settings: in vivo

CCC(CC)C(=O)Nc1ccc(S(N)(=O)=O)cc1
Activity (Mus musculus [1]): Active | Activity (Mus musculus [2]): Active | Activity (Mus musculus [3]): 46.8% | Activity (Mus musculus [4]): 53.2% | Activity (Rattus norvegicus [5]): Active | Activity (Rattus norvegicus [6]): Active | Activity (Mus musculus [7]): inactive | Activity (Mus musculus [8]): 0.8% | Activity (Mus musculus [9]): 84.2% | Activity (Mus musculus [10]): inactive | Activity (Mus musculus [11]): Active | Activity (Mus musculus [12]): Active | Activity (Mus musculus [13]): inactive | Activity (Mus musculus [14]): 52.1% | Activity (Mus musculus [15]): Non-toxic | Activity (Mus musculus [16]): 15.8% | Activity (Rattus norvegicus [17]): Non-toxic | Activity (Rattus norvegicus [18]): Active | Activity (Mus musculus [19]): 7.7% | Activity (Mus musculus [20]): inactive | Activity (Mus musculus [21]): Non-toxic | Activity (Mus musculus [22]): inactive | Activity (Mus musculus [23]): 93.3% | Activity (Mus musculus [24]): Non-toxic | Activity (Mus musculus [25]): Non-toxic | Activity (Mus musculus [26]): Active | Activity (Mus musculus [27]): 4.5% | Activity (Mus musculus [28]): inactive | Activity (Mus musculus [29]): Non-toxic | ED50 (Rattus norvegicus [30]): 9.9 mg/kg | Ratio TD50/ED50 (Rattus norvegicus [31]): >50.5 | Activity (Mus musculus [32]): 25.9% | Activity (Mus musculus [33]): 47.9% | Activity (Mus musculus [34]): Active | Activity (Mus musculus [35]): 20.3% | Activity (Mus musculus [36]): Non-toxic
